Data as given in ChEMBL document CHEMBL1133447, “Inhibition of protein synthesis by didemnins: cell potency and SAR” (J Med Chem, 2000).
Starred links: 1 amine or outer side, 2 acyl side, 3 side chain; linkers in the order of their positions; H or OH if unused. Positions of bridges follow the written chain, without caps; N, C: chain ends. Non-standard residues stand in square brackets, D forms with d. Residues, ends and D or L forms follow the SMILES beside them. ξ: configuration not given here. *: point of attachment. X1 = CC[C@H](C)[C@@H](N[*:1])[C@@H](O)CC(=O)O[C@H](C(=O)[C@H](C)C(=O)[*:2])C(C)C; Benzoyl(4-benzoyl) = O=C(c1ccccc1)c1ccc(C(=O)*)cc1; X2 = CC[C@H](C)[C@@H](N[*:1])[C@@H](O)CC(=O)[*:2]; Propanoyl(3-(4-MeO-Ph)) = COc1ccc(CCC(=O)*)cc1; NMeY = CN[C@@H](Cc1ccc(O)cc1)C(=O)O; NMeL = CN[C@@H](CC(C)C)C(=O)O; dHica = CC(C)C[C@@H](O)C(=O)O; dNMeL = CN[C@H](CC(C)C)C(=O)O; pGlu = O=C1CC[C@@H](C(=O)O)N1; NMeV = CN[C@H](C(=O)O)C(C)C; Hiv = CC(C)[C@H](O)C(=O)O; NMeA = CN[C@@H](C)C(=O)O; Lac = C[C@H](O)C(=O)O; OBn = c1ccc(CO*)cc1; Ahx = NCCCCCC(=O)O; ξP = O=C(O)C1CCCN1; βAla = NCCC(=O)O

organism: Oryctolagus cuniculus; experiment: In vitro inhibition of protein synthesis in tobacco mosaic virus mRNA-encoded proteins in rabbit reticulocyte lysate; type: functional
How it was run: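 Cell-free translation in rabbit reticulocyte lysate programmed with tobacco mosaic virus mRNA. Protein synthesis was measured as [³⁵S]methionine incorporation into the encoded proteins across a range of inhibitor concentrations, and IC50 was derived from the concentration dependence.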

Compound	IC50 [µM]
COc1ccc(C[C@@H](C(=O)NCCNC(=O)[C@H](CC(C)C)N(C)C(=O)[C@@H]2CCCN2C(=O)[C@H](C)O)N(C)C(=O)C2CCCN2C(=O)[C@H](CC(C)C)NC(=O)[C@@H](C)NC(=O)OCc2ccccc2)cc1 (stereo not given in full)	275
COc1ccc(C[C@@H](C(=O)O[C@H](C)[C@H](NC(=O)[C@@H](CC(C)C)N(C)C(=O)[C@@H]2CCCN2C(=O)[C@H](C)O)C(=O)N2CCCCNC(=O)[C@H](C)C(=O)[C@H](C(C)C)OC(=O)C[C@H](O)[C@H]2CC(C)C)N(C)C(C)=O)cc1	> 1000
CC[C@H](C)[C@H]1NC(=O)[C@@H](NC(=O)[C@@H](CC(C)C)N(C)C(=O)[C@@H]2CCCN2C(=O)[C@H](C)OC(C)=O)[C@@H](C)OC(=O)[C@H](Cc2ccc(OC)cc2)N(C)C(=O)[C@@H]2CCCN2C(=O)[C@H](CC(C)C)NC(=O)[C@@H](C)C(=O)[C@H](C(C)C)OC(=O)C[C@@H]1OC(C)=O	10
CSCC[C@H](N)C(=O)N[C@@H](CCC(=O)O)C(=O)N[C@@H](Cc1c[nH]cn1)C(=O)N[C@@H](Cc1ccccc1)C(=O)N[C@@H](CCCN=C(N)N)C(=O)N[C@@H](Cc1c[nH]c2ccccc12)C(=O)NCC(=O)O	4
CC[C@H](C)[C@H]1NC(=O)[C@@H](NC(=O)[C@@H](CC(C)C)N(C)C(=O)[C@@H]2CCCN2C(=O)[C@H](C)O)[C@@H](C)OC(=O)[C@@H]2CCc3ccccc3N2C(=O)[C@@H]2CCCN2C(=O)[C@H](CC(C)C)NC(=O)[C@@H](C)C(=O)[C@H](C(C)C)OC(=O)C[C@@H]1O	2.7
COc1ccc(C[C@H]2C(=O)O[C@H](C)[C@H](NC(=O)[C@@H](CC(C)C)N(C)C(=O)[C@@H]3CCCN3C(=O)[C@H](C)O)C(=O)N[C@H](C(C)C)[C@@H](O)CC(=O)O[C@@H](C(C)C)C(=O)[C@H](C)C(=O)N[C@@H](CC(C)C)C(=O)N3CCC[C@H]3C(=O)N2C)cc1	3
COc1ccc(C[C@H]2C(=O)O[C@H](C)[C@H](NC(=O)[C@@H](CC(C)C)N(C)C(=O)C3CCCN3C(=O)[C@H](C)O)C(=O)N[C@H](C(C)C)[C@@H](O)CC(=O)O[C@@H](C(C)C)C(=O)[C@H](C)C(=O)N[C@@H](CC(C)C)C(=O)N3CCCC3C(=O)N2C)cc1 (stereo not given in full)	1
COc1ccc(C[C@H]2C(=O)N[C@@H](C)C(=O)N(C)[C@H]3Cc4ccc(cc4)Oc4cc(ccc4OC)C[C@@H](C(=O)N[C@H](C)C(=O)N[C@@H](C)C(=O)N2C)N(C)C3=O)cc1	0.05
CC[C@H](C)[C@H]1NC(=O)[C@@H](NC(=O)[C@@H](CC(C)C)N(C)C(=O)C2CCCN2)[C@@H](C)OC(=O)[C@H](Cc2ccc(OC)cc2)N(C)C(=O)C2CCCN2C(=O)[C@H](CC(C)C)NC(=O)[C@@H](C)C(=O)[C@H](C(C)C)OC(=O)C[C@@H]1O (stereo not given in full)	4.3
CC[C@H](C)[C@H]1NC(=O)[C@@H](NC(=O)[C@@H](CC(C)C)N(C)C(=O)C2C=CCN2C(=O)OC(C)(C)C)[C@@H](C)OC(=O)[C@H](Cc2ccc(OC)cc2)N(C)C(=O)C2CCCN2C(=O)[C@H](CC(C)C)NC(=O)[C@@H](C)C(=O)[C@H](C(C)C)OC(=O)C[C@@H]1O (stereo not given in full)	5.3
CC[C@H](C)[C@H]1NC(=O)[C@@H](NC(=O)[C@@H](CC(C)C)N(C)C(=O)C2CCCN2C(=O)[C@H](C)O)[C@@H](C)OC(=O)[C@H](CC(C)C)N(C)C(=O)C2CCCN2C(=O)[C@H](CC(C)C)NC(=O)[C@@H](C)C(=O)[C@H](C(C)C)OC(=O)C[C@@H]1O (stereo not given in full)	9
C=CCOC(=O)N[C@@H](CC(C)C)C(=O)N1CCC[C@H]1C(=O)N(C)[C@@H](Cc1ccc(OC)cc1)C(=O)O[C@H](C)[C@H](NC(=O)[C@@H](CC(C)C)N(C)C(=O)[C@@H]1CCCN1C(=O)[C@H](C)O)C(=O)OCC[Si](C)(C)C	112
CC[C@H](C)[C@H]1NC(=O)[C@@H](NC(=O)[C@@H](CC(C)C)N(C)C(=O)C2C=CCN2)[C@@H](C)OC(=O)[C@H](Cc2ccc(OC)cc2)N(C)C(=O)C2CCCN2C(=O)[C@H](CC(C)C)NC(=O)[C@@H](C)C(=O)[C@H](C(C)C)OC(=O)C[C@@H]1O (stereo not given in full)	4.3
CC[C@H](C)[C@H]1NC(=O)[C@@H](NC(=O)[C@@H](CC(C)C)N(C)C(=O)C2CCCN2C(=O)[C@H](C)O)[C@@H](C)OC(=O)[C@H](Cc2ccccc2)N(C)C(=O)C2CCCN2C(=O)[C@H](CC(C)C)NC(=O)[C@@H](C)C(=O)[C@H](C(C)C)OC(=O)C[C@@H]1O (stereo not given in full)	2.5
CC[C@H](C)[C@H]1NC(=O)[C@@H](NC(=O)[C@@H](CC(C)C)NC)[C@@H](C)OC(=O)[C@H](Cc2ccc(OC)cc2)N(C)C(=O)C2CCCN2C(=O)[C@H](CC(C)C)NC(=O)[C@@H](C)C(=O)[C@H](C(C)C)OC(=O)C[C@@H]1O (stereo not given in full)	5.4
CC(=O)O[C@H](C)[C@H](NC(=O)[C@H](CC(C)C)N(C)C(=O)[C@@H]1CCCN1C(=O)[C@H](C)O)C(=O)OCc1ccccc1 (H-[Lac]P[NMeL]T(Ac)-OBn)	276
COc1ccc(CCC(=O)O[C@H](C)[C@H](NC(=O)[C@H](CC(C)C)N(C)C(=O)[C@@H]2CCCN2C(=O)[C@H](C)O)C(=O)OCc2ccccc2)cc1 (H-[Lac]P[NMeL]T(Propanoyl(3-(4-MeO-Ph)))-OBn)	405
CC[C@H](C)[C@H]1NC(=O)[C@@H](NC(=O)[C@@H](CC(C)C)N(C)C(=O)[C@@H]2CCCN2C(=O)[C@H](C)O)[C@@H](C)OC(=O)[C@H](Cc2ccc(OC)cc2)N(C)C(=O)[C@@H]2CCCN2C(=O)[C@H](CC(C)C)NC(=O)[C@H](C(C)C)OC(=O)C[C@@H]1O (H-[Lac]P[dNMeL]T[X2][Hiv]LP[NMeY](Me); ester 4-C)	1.3
CC[C@H](C)[C@@H]1NC(=O)[C@@H]2CCCN2C(=O)[C@@H](CC(C)C)OC(=O)CCNC(=O)[C@H](C)N(C)C(=O)[C@H](C(C)C)N(C)C1=O (cyclo(I[NMeV][NMeA][βAla][dHica]P))	> 1000
CC[C@H](C)[C@H]1NC(=O)[C@@H](NC(=O)[C@@H](CC(C)C)N(C)C(=O)CCCCCNC(=O)c2ccc(C(=O)c3ccccc3)cc2)[C@@H](C)OC(=O)[C@H](Cc2ccc(OC)cc2)N(C)C(=O)C2CCCN2C(=O)[C@H](CC(C)C)NC(=O)[C@@H](C)C(=O)[C@H](C(C)C)OC(=O)C[C@@H]1O (stereo not given in full) ({Benzoyl(4-benzoyl)-Ahx}-[dNMeL]T[X1]L[ξP][NMeY](Me); ester 2-C)	24
CC[C@H](C)[C@H]1NC(=O)[C@@H](NC(=O)[C@@H](CC(C)C)N(C)C(=O)CNC(=O)c2ccc(C(=O)c3ccccc3)cc2)[C@@H](C)OC(=O)[C@H](Cc2ccc(OC)cc2)N(C)C(=O)C2CCCN2C(=O)[C@H](CC(C)C)NC(=O)[C@@H](C)C(=O)[C@H](C(C)C)OC(=O)C[C@@H]1O (stereo not given in full) ({Benzoyl(4-benzoyl)}-G[dNMeL]T[X1]L[ξP][NMeY](Me); ester 3-C)	4.5
CC[C@H](C)[C@H]1NC(=O)[C@@H](NC(=O)[C@@H](CC(C)C)N(C)C(=O)c2ccc(C(=O)c3ccccc3)cc2)[C@@H](C)OC(=O)[C@H](Cc2ccc(OC)cc2)N(C)C(=O)C2CCCN2C(=O)[C@H](CC(C)C)NC(=O)[C@@H](C)C(=O)[C@H](C(C)C)OC(=O)C[C@@H]1O (stereo not given in full) ({Benzoyl(4-benzoyl)}-[dNMeL]T[X1]L[ξP][NMeY](Me); ester 2-C)	4
O=C(O)C1=CC(=C(c2ccc(O)c(C(=O)O)c2)c2ccc(O)c(C(=O)O)c2)C=CC1=O [AURINTRICARBOXYLIC ACID]	10
C=C(NC(=O)C(=C)NC(=O)c1ccc2c(n1)-c1coc(n1)C(=C)NC(=O)C(=C)NC(=O)c1nc(oc1C)C(=C)NC(=O)C(C(C)(C)O)NC(=O)C(=C)NC(=O)c1nc(oc1C)/C(=C/C)NC(=O)C(C(C)O)NC(=O)c1csc-2n1)C(N)=O (stereo not given) [BERNINAMYCIN]	600
COc1ccc(C[C@H]2C(=O)N[C@@H](C)C(=O)N(C)[C@@H]3C(=O)N(C)[C@@H](Cc4ccc(O)c(c4)Oc4ccc(cc4)[C@@H]3O)C(=O)N[C@@H](C)C(=O)N[C@@H](C)C(=O)N2C)cc1 [BOUVARDIN]	0.1
C[C@@H]1C[C@@H]([C@H](O)CC2CC(=O)NC(=O)C2)C(=O)[C@@H](C)C1 [CYCLOHEXIMIDE]	5
CC[C@H](C)[C@H](NC(=O)[C@H](Cc1ccccc1)NC(=O)[C@H](C)NC(=O)[C@H](CC(=O)O)NC(=O)[C@H](CCCCN)NC(=O)[C@H](CO)NC(=O)[C@@H]1CCCN1C(=O)[C@@H]1CCC(=O)N1)C(=O)NCC(=O)N[C@@H](CC(C)C)C(=O)N[C@@H](CCSC)C(N)=O [ELEDOISIN] ([pGlu]PSKDAFIGLM-NH2)	500
CC(=O)O[C@H]1C[C@@]2(C)[C@@H](C[C@@H](O)[C@H]3[C@@]4(C)CC[C@@H](O)[C@@H](C)[C@@H]4CC[C@@]32C)/C1=C(\CCC=C(C)C)C(=O)O [FUSIDIC ACID]	400
C/C1=C\[C@H](C)C[C@H](C)OC(=O)C[C@H](c2ccc(O)cc2)NC(=O)[C@@H](Cc2c(Br)[nH]c3ccccc23)N(C)C(=O)[C@H](C)NC(=O)[C@@H](C)C1 [JASPAMIDE]	> 500
H-ELNFTPNWGT-NH2	> 1000
